Assay results from ChEMBL document CHEMBL1149289, “Synthesis and antibacterial activity of new poly-S-lysine-porphyrin conjugates” (J Med Chem, 2004).

Legend:
Staphylococcus aureus [1] = assay: Logarithmic survival of Staphylococcus aureus ATCC 25923 at 0.1 uM after 10 mins and irradiated with white light at the fluence rate of 50 mW/cm2 relative to control; type: functional; details: ATCC 25923, light or radiation study
Outline: (§1)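 S. aureus ATCC 25923 or MRSA 110 (PBS-washed, 10^8 to 10^9 cells/mL) were incubated with 0.1 μM photosensitizer for 10 min in the dark at room temperature. They were then irradiated with white light at 50 mW/cm² for varying times up to 30 min. Survival was read as cfu on BHA and divided by cfu of controls without photosensitizer.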

Staphylococcus aureus [2] = assay: Logarithmic survival of Staphylococcus aureus ATCC 25923 at 0.25 uM after 10 mins and irradiated with white light at the fluence rate of 50 mW/cm2 for 30 mins relative to control; type: functional; details: ATCC 25923, light or radiation study
Outline: (§2)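 Strains grown aerobically at 37 °C on brain heart agar; stationary-phase cells washed twice in PBS and adjusted to OD650 ca. 0.7 (10^8 to 10^9 cells/mL). Cells incubated with photosensitizer at various concentrations for 10 min in the dark at room temperature, then irradiated with white light at 50 mW/cm² for 30 min. Survivors counted as cfu on BHA after 16–20 h at 37 °C, expressed relative to no-photosensitizer controls. Dark controls were run without irradiation.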

Escherichia coli [3] = assay: Logarithmic survival of Escherichia coli O4 at 0.25 uM after 10 mins and irradiated with white light at the fluence rate of 50 mW/cm2 for 30 mins relative to control; type: functional; details: O4, light or radiation study; outline: as §2
Staphylococcus aureus [4] = assay: Logarithmic survival of methicillin-resistant Staphylococcus aureus 110 at 2.5 uM after 10 mins and irradiated with white light at the fluence rate of 50 mW/cm2 for 30 mins relative to control; type: functional; details: light or radiation study
Outline: (§3)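 MRSA 110 grown aerobically at 37 °C on BHA. Stationary-phase cells were taken into BHI, washed twice in PBS and diluted to OD650 ~0.7 (10^8 to 10^9 cells/mL). Suspensions were held with photosensitizer for 10 min in the dark at room temperature, then given white light for 30 min. Cells were serially diluted, plated on BHA and counted after 16–20 h at 37 °C. Survival = cfu ÷ cfu of photosensitizer-free controls.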

Escherichia coli [5] = assay: Drug uptake per mg of protein in Escherichia coli O4 at 1 uM after 10 mins; type: ADME, organism-based; details: in vivo
Outline: (§4)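 Bacterial suspensions (10^8 to 10^9 cells/mL in PBS) were incubated with porphyrin for 10 min in the dark at room temperature, then centrifuged. The pellet was digested in 2% aqueous SDS. Porphyrin was quantified by spectrofluorimetry and cell protein by modified Lowry assay (BSA standard). Uptake is given as nmol per mg cell protein.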

Staphylococcus aureus [6] = assay: Logarithmic survival of methicillin-resistant Staphylococcus aureus 110 at 1 uM after 10 mins and irradiated with white light at the fluence rate of 50 mW/cm2 for 30 mins relative to control; type: functional; details: light or radiation study; outline: as §3
Staphylococcus aureus [7] = assay: Antibacterial activity against Staphylococcus aureus ATCC 25923 measured as 4 log decrease in survival; type: functional; outline: as §2
Staphylococcus aureus [8] = assay: Logarithmic survival of Staphylococcus aureus ATCC 25923 at 0.1 uM after 10 mins and irradiated with white light at the fluence rate of 50 mW/cm2 for 15 mins relative to control; type: functional; details: ATCC 25923, light or radiation study; outline: as §1
Escherichia coli [9] = assay: Drug uptake per mg of protein in Escherichia coli O4 at 0.5 uM after 10 mins; type: ADME, organism-based; details: in vivo; outline: as §4
Staphylococcus aureus [10] = assay: Logarithmic survival of Staphylococcus aureus ATCC 25923 at 0.1 uM after 10 mins and irradiated with white light at the fluence rate of 50 mW/cm2 for 30 mins relative to control; type: functional; details: ATCC 25923, light or radiation study; outline: as §1
Escherichia coli [11] = assay: Drug uptake per mg of protein in Escherichia coli O4 at 5 uM after 10 mins; type: ADME, organism-based; details: in vivo; outline: as §4
Staphylococcus aureus [12] = assay: Logarithmic survival of methicillin-resistant Staphylococcus aureus 110 at 0.1 uM after 10 mins and irradiated with white light at the fluence rate of 50 mW/cm2 for 2.5 mins relative to control; type: functional; details: light or radiation study; outline: as §1
Staphylococcus aureus [13] = assay: Logarithmic survival of Staphylococcus aureus ATCC 25923 at 2.5 uM after 10 mins and irradiated with white light at the fluence rate of 50 mW/cm2 for 30 mins relative to control; type: functional; details: ATCC 25923, light or radiation study; outline: as §2
Staphylococcus aureus [14] = assay: Antibacterial activity against methicillin-resistant Staphylococcus aureus 110 measured as 4 log decrease in survival; type: functional; outline: as §2
Staphylococcus aureus [15] = assay: Drug uptake per mg of protein in methicillin-resistant Staphylococcus aureus 110 at 10 uM after 10 mins; type: ADME, organism-based; details: in vivo; outline: as §4
[16] = Photostability after irradiation with white light at the fluence rate of 50 mW/cm2 for 5 mins; type: ADME; details: read-out: Stability
[17] = Photostability after irradiation with white light at the fluence rate of 50 mW/cm2 for 3 mins; type: ADME; details: read-out: Stability
Staphylococcus aureus [18] = assay: Logarithmic survival of methicillin-resistant Staphylococcus aureus 110 at 0.1 uM after 10 mins and irradiated with white light at the fluence rate of 50 mW/cm2 for 15 mins relative to control; type: functional; details: light or radiation study; outline: as §1
Staphylococcus aureus [19] = assay: Logarithmic survival of Staphylococcus aureus ATCC 25923 at 0.1 uM after 10 mins and irradiated with white light at the fluence rate of 50 mW/cm2 for 2.5 mins relative to control; type: functional; details: ATCC 25923, light or radiation study; outline: as §1
Staphylococcus aureus [20] = assay: Logarithmic survival of methicillin-resistant Staphylococcus aureus 110 at 0.1 uM after 10 mins and irradiated with white light at the fluence rate of 50 mW/cm2 for 5 mins relative to control; type: functional; details: light or radiation study; outline: as §1
Staphylococcus aureus [21] = assay: Logarithmic survival of Staphylococcus aureus ATCC 25923 at 0.1 uM after 10 mins and irradiated with white light at the fluence rate of 50 mW/cm2 for 5 mins relative to control; type: functional; details: ATCC 25923, light or radiation study; outline: as §1
Escherichia coli [22] = assay: Logarithmic survival of Escherichia coli O4 at 5 uM after 10 mins and irradiated with white light at the fluence rate of 50 mW/cm2 for 30 mins relative to control; type: functional; details: O4, light or radiation study; outline: as §2
Staphylococcus aureus [23] = assay: Logarithmic survival of Staphylococcus aureus ATCC 25923 at 0.01 uM after 10 mins and irradiated with white light at the fluence rate of 50 mW/cm2 for 30 mins relative to control; type: functional; details: ATCC 25923, light or radiation study; outline: as §2
Staphylococcus aureus [24] = assay: Drug uptake per mg of protein in Staphylococcus aureus ATCC 25923 at 0.5 uM after 10 mins; type: ADME, organism-based; details: in vivo; outline: as §4
Staphylococcus aureus [25] = assay: Drug uptake per mg of protein in methicillin-resistant Staphylococcus aureus 110 at 0.5 uM after 10 mins; type: ADME, organism-based; details: in vivo; outline: as §4
Escherichia coli [26] = assay: Logarithmic survival of Escherichia coli O4 at 0.1 uM after 10 mins and irradiated with white light at the fluence rate of 50 mW/cm2 for 30 mins relative to control; type: functional; details: O4, light or radiation study; outline: as §2
Staphylococcus aureus [27] = assay: Logarithmic survival of Staphylococcus aureus ATCC 25923 at 0.1 uM after 10 mins and irradiated with white light at the fluence rate of 50 mW/cm2 for 1 min relative to control; type: functional; details: ATCC 25923, light or radiation study; outline: as §1
Escherichia coli [28] = assay: Drug uptake per mg of protein in Escherichia coli O4 at 2.5 uM after 10 mins; type: ADME, organism-based; details: in vivo; outline: as §4
Escherichia coli [29] = assay: Logarithmic survival of Escherichia coli O4 at 0.5 uM after 10 mins and irradiated with white light at the fluence rate of 50 mW/cm2 for 30 mins relative to control; type: functional; details: O4, light or radiation study; outline: as §2
Staphylococcus aureus [30] = assay: Drug uptake per mg of protein in Staphylococcus aureus ATCC 25923 at 10 uM after 10 mins; type: ADME, organism-based; details: in vivo; outline: as §4
Staphylococcus aureus [31] = assay: Logarithmic survival of Staphylococcus aureus ATCC 25923 at 0.5 uM after 10 mins and irradiated with white light at the fluence rate of 50 mW/cm2 for 30 mins relative to control; type: functional; details: ATCC 25923, light or radiation study; outline: as §2
[32] = Photostability after irradiation with white light at the fluence rate of 50 mW/cm2 for 20 mins; type: ADME; details: read-out: Stability

SMILES	survival at 0.1 µM (Staphylococcus aureus [1])	survival at 0.25 µM (Staphylococcus aureus [2])	survival at 0.25 µM (Escherichia coli [3])	survival at 2.5 µM (Staphylococcus aureus [4])	Drug uptake (Escherichia coli [5])	survival at 1 µM (Staphylococcus aureus [6])	Activity (Staphylococcus aureus [7])	survival at 0.1 µM (Staphylococcus aureus [8])	Drug uptake (Escherichia coli [9])	survival at 0.1 µM (Staphylococcus aureus [10])	Drug uptake (Escherichia coli [11])	survival at 0.1 µM (Staphylococcus aureus [12])	survival at 2.5 µM (Staphylococcus aureus [13])	Activity (Staphylococcus aureus [14])	Drug uptake (Staphylococcus aureus [15])	remaining at 5 min [16]	remaining at 0.05 h [17]	survival at 0.1 µM (Staphylococcus aureus [18])	survival at 0.1 µM (Staphylococcus aureus [19])	survival at 0.1 µM (Staphylococcus aureus [20])	further results
C[n+]1ccc(-c2c3nc(c(-c4cc[n+](C)cc4)c4ccc([nH]4)c(-c4cc[n+](C)cc4)c4nc(c(-c5ccc(C(=O)O)cc5)c5ccc2[nH]5)C=C4)C=C3)cc1.[I-].[I-].[I-]	0.82	1.56	1.64	-2.13	2.47 nmol/mg	-0.43	2.5 µM	-1.17	1.29 nmol/mg	1.87	4.35 nmol/mg	1.84	-2%	2.5 µM	18 nmol/mg	83%	86%	1.82	0.49	1.87	survival at 0.1 µM (Staphylococcus aureus [21]): -0.28; survival at 5 µM (Escherichia coli [22]): -2.57; survival at 0.01 µM (Staphylococcus aureus [23]): 2; Drug uptake (Staphylococcus aureus [24]): 1.88 nmol/mg; Drug uptake (Staphylococcus aureus [25]): 2.08 nmol/mg; survival at 0.1 µM (Escherichia coli [26]): 1.57; survival at 0.1 µM (Staphylococcus aureus [27]): 0.67; Drug uptake (Escherichia coli [28]): 3.47 nmol/mg; survival at 0.5 µM (Escherichia coli [29]): 1.52; Drug uptake (Staphylococcus aureus [30]): 17 nmol/mg; survival at 0.5 µM (Staphylococcus aureus [31]): -0.42; remaining at 20 min [32]: 72%
O=C(O)c1ccc(-c2c3nc(c(-c4ccncc4)c4ccc([nH]4)c(-c4ccncc4)c4nc(c(-c5ccncc5)c5ccc2[nH]5)C=C4)C=C3)cc1 [PORPHIRIN]	1.91	-1.9	1.7	-3.11	7.65 nmol/mg	-2.27	0.25 µM	-2.48	4.16 nmol/mg	-1.7	85.6 nmol/mg	1.8	-3.3%	1 µM	342 nmol/mg	96%	97%	0.26	0.22	1.61	survival at 0.1 µM (Staphylococcus aureus [21]): -0.85; survival at 5 µM (Escherichia coli [22]): 1.6; survival at 0.01 µM (Staphylococcus aureus [23]): 2; Drug uptake (Staphylococcus aureus [24]): 3.15 nmol/mg; Drug uptake (Staphylococcus aureus [25]): 5.5 nmol/mg; survival at 0.1 µM (Escherichia coli [26]): 2; survival at 0.1 µM (Staphylococcus aureus [27]): 1.49; Drug uptake (Escherichia coli [28]): 35.3 nmol/mg; survival at 0.5 µM (Escherichia coli [29]): 1.46; Drug uptake (Staphylococcus aureus [30]): 187 nmol/mg; survival at 0.5 µM (Staphylococcus aureus [31]): -2.39; remaining at 20 min [32]: 90%
